Results reported in ChEMBL document CHEMBL3046450, “Pyrrole- and dihydropyrrole-fused neonicotinoids: design, synthesis, and insecticidal evaluation” (2013).
≈ marks a conversion by molar mass, not a printed value.

Columns and labels:
Aphis craccivora [1] = test: Insecticidal activity against Aphis craccivora (cowpea aphid) assessed as mortality at 500 mg/l; format: functional
Method in brief: (§1)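 Compounds dissolved in DMF, then diluted with water containing Triton X-100 (0.1 mg L−1) to test concentrations of 500.0, 250.0 and 125.0 mg L−1, plus others; mortality of cowpea aphids was scored.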

Aphis craccivora [2] = test: Insecticidal activity against Aphis craccivora (cowpea aphid) assessed as mortality; format: functional; method in brief: as §1

SMILES	Activity (Aphis craccivora [1]) [%]	LC50 (Aphis craccivora [2]) [mg/L]
CCOc1c([N+](=O)[O-])c(N(CC)Cc2ccc(Cl)nc2)n(C)c1C	84	–
CCCOc1c([N+](=O)[O-])c(N(CC)Cc2ccc(Cl)nc2)n(C)c1C	77	–
CCCCOC1C([N+](=O)[O-])=C2N(Cc3ccc(Cl)nc3)CCN2C1(C)OCCCC (stereo unspecified)	100	3.4 (≈ 7.75 µM)
CC1C(=O)C([N+](=O)[O-])=C2N(Cc3ccc(Cl)nc3)CCN21 (stereo unspecified)	100	43.5 (≈ 141 µM)
CC12OCCOC1C([N+](=O)[O-])=C1N(Cc3ccc(Cl)nc3)CCN12 (stereo unspecified)	100	10 (≈ 28.3 µM)
CC12OCCCOC1C([N+](=O)[O-])=C1N(Cc3ccc(Cl)nc3)CCN12 (stereo unspecified)	100	11.1 (≈ 30.3 µM)
CC12OCCCCOC1C([N+](=O)[O-])=C1N(Cc3ccc(Cl)nc3)CCN12 (stereo unspecified)	100	14.8 (≈ 38.9 µM)
COc1c([N+](=O)[O-])c2n(c1C)CCN2Cc1ccc(Cl)nc1	100	14.6 (≈ 45.2 µM)
CCOc1c([N+](=O)[O-])c2n(c1C)CCN2Cc1ccc(Cl)nc1	100	37.3 (≈ 111 µM)
CCCOc1c([N+](=O)[O-])c2n(c1C)CCN2Cc1ccc(Cl)nc1	100	24.5 (≈ 69.8 µM)
CCCCOc1c([N+](=O)[O-])c2n(c1C)CCN2Cc1ccc(Cl)nc1	100	39.5 (≈ 108 µM)
CCN(Cc1ccc(Cl)nc1)C1=C([N+](=O)[O-])C(OC)C(C)(O)N1C (stereo unspecified)	21.6	–
CCOC1C([N+](=O)[O-])=C(N(CC)Cc2ccc(Cl)nc2)N(C)C1(C)O (stereo unspecified)	29.7	–
CCCOC1C([N+](=O)[O-])=C(N(CC)Cc2ccc(Cl)nc2)N(C)C1(C)O (stereo unspecified)	19	–
CCN(Cc1ccc(Cl)nc1)C1=C([N+](=O)[O-])C(OC(C)C)C(C)(O)N1C (stereo unspecified)	21.2	–
CCCCOC1C([N+](=O)[O-])=C(N(CC)Cc2ccc(Cl)nc2)N(C)C1(C)O (stereo unspecified)	16.4	–
CCN(Cc1ccc(Cl)nc1)c1c([N+](=O)[O-])c(OC)c(C)n1C	91	–
CC1(O)C(O)C([N+](=O)[O-])=C2N(Cc3ccc(Cl)nc3)CCN21 (stereo unspecified)	100	2 (≈ 6.12 µM)
COC1C([N+](=O)[O-])=C2N(Cc3ccc(Cl)nc3)CCN2C1(C)OC (stereo unspecified)	100	0.7 (≈ 1.97 µM)
CCOC1C([N+](=O)[O-])=C2N(Cc3ccc(Cl)nc3)CCN2C1(C)OCC (stereo unspecified)	100	0.6 (≈ 1.57 µM)
CCCOC1C([N+](=O)[O-])=C2N(Cc3ccc(Cl)nc3)CCN2C1(C)OCCC (stereo unspecified)	100	0.8 (≈ 1.95 µM)
O=[N+]([O-])/N=C1\NCCN1Cc1ccc(Cl)nc1 [IMIDACLOPRID]	100	8.9 (≈ 34.8 µM)
